By microsomal CLint is commonly meant a measure of how fast metabolising enzymes remove a compound, apart from limits set by blood flow. A word on the IC50: it is the concentration that inhibits the measured activity by half. Higher therefore signals a need for much substance. For orientation: ED50 means the dose that gives a 50% effect, or the effect in half of the subjects. A word on the Ki: it is a measure of affinity in units of concentration, obtained from inhibition or displacement. A lower Ki goes with higher affinity. In general, bioavailability refers to dose-corrected exposure relative to a reference, in per cent. A higher bioavailability goes with much systemic uptake. A word on the inhibition: it is the relative decrease from the control value, in per cent.

SMILES strings stand for the structures. The source made the active and inactive calls. The rule behind the calls is not given here.

Data set [1] can be described thus: Intrinsic clearance in human liver microsomes. It counts as ADME, Microsome.
Data set [2] can be described thus: Inhibition of human CYP450. The class given is ADME.
The test system of data set [3] is Mus musculus. As to the kind of experiment: Cardioprotective effect in po dosed mouse assessed as inhibition of 5-HT-induced bradycardia administered 1 hr prior to 5-HT challenge. The class given is functional. The method in brief:
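Murine von Bezold–Jarisch reflex assay. Test agents were given orally 1 h before a 0.1 mg/kg 5-HT challenge. Read-out was block of 5-HT-induced transient bradycardia.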

The target of data set [4] is T1, 5-hydroxytryptamine receptor 3A (Homo sapiens, UniProt P46098).
T1 sequence (P46098 whole entry): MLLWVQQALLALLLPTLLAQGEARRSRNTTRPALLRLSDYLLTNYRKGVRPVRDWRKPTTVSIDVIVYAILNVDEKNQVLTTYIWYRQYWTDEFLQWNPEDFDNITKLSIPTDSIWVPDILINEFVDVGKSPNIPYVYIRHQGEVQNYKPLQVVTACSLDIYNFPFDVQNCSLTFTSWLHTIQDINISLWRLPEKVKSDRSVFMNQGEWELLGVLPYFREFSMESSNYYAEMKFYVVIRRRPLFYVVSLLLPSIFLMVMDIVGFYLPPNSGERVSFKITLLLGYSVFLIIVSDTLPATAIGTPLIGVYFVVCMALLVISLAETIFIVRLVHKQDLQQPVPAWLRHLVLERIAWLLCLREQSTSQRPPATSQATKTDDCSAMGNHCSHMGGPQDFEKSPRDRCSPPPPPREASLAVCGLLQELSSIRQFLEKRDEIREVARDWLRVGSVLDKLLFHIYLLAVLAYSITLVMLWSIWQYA
The data set can be described thus: Binding affinity to human HT3A receptor.

The target of a further data set is Cytochrome P450 3A4 (Homo sapiens, UniProt P08684). The data set can be described thus: Inhibition of human CYP3A4. The class given is ADME.
Chain of Cytochrome P450 3A4 (P08684 whole entry): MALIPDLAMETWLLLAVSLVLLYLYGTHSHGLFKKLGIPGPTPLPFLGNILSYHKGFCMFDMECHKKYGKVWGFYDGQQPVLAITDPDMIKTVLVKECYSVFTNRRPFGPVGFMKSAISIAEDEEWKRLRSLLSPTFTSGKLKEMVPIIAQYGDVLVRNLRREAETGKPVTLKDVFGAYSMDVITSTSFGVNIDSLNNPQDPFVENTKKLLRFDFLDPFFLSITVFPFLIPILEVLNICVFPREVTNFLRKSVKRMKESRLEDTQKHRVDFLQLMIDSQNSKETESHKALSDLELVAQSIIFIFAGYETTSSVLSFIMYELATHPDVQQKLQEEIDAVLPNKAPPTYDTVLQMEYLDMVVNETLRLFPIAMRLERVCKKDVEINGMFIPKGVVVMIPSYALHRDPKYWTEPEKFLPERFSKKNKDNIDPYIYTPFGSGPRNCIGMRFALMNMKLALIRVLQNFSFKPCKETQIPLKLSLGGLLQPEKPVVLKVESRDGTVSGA
Data set [5] addresses Voltage-gated inwardly rectifying potassium channel KCNH2 (Homo sapiens, UniProt Q12809). As to the kind of experiment: Inhibition of human ERG expressed in HEK cells by patch clamp technique. For orientation: In patch-clamp work, channel activity is measured electrically.
Data set [6] can be described thus: Bioavailability in rat at 10 mg/kg, po or 1 mg/kg, iv. It counts as ADME, organism-based. To be noted: in vivo.
The species named for another data set is Homo sapiens. The data set can be described thus: Inhibition of human nicotinic acetylcholine receptor at 1 uM. The essentials: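 Single-concentration screen at 1 µM within a 68-membered off-target receptor panel; inhibition above 50% counted as significant.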
Data set [7] is filed under the species Mus musculus. To be noted: 0.56 mg/kg.
The species named for data set [8] is Mus musculus. The settings on record: 1.9 mg/kg.
The target of another data set is Cytochrome P450 2C19 (Homo sapiens, UniProt P33261). As to the kind of experiment: Inhibition of human CYP2C19. It counts as ADME.
Chain of Cytochrome P450 2C19 (P33261 whole entry): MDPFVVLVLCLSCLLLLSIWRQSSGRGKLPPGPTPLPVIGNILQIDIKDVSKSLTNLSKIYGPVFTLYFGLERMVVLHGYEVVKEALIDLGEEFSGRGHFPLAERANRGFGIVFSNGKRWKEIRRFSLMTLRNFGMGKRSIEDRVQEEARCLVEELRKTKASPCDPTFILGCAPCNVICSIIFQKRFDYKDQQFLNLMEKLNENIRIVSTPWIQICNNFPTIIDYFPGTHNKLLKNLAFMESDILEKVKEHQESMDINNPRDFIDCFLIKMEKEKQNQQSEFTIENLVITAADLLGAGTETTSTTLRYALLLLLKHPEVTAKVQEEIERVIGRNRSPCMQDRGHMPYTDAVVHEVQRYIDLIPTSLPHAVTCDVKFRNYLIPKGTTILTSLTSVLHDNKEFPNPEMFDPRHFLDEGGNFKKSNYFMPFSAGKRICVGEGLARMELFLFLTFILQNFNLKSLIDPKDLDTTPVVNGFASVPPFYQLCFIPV

Chain of Voltage-gated inwardly rectifying potassium channel KCNH2 (Q12809 whole entry): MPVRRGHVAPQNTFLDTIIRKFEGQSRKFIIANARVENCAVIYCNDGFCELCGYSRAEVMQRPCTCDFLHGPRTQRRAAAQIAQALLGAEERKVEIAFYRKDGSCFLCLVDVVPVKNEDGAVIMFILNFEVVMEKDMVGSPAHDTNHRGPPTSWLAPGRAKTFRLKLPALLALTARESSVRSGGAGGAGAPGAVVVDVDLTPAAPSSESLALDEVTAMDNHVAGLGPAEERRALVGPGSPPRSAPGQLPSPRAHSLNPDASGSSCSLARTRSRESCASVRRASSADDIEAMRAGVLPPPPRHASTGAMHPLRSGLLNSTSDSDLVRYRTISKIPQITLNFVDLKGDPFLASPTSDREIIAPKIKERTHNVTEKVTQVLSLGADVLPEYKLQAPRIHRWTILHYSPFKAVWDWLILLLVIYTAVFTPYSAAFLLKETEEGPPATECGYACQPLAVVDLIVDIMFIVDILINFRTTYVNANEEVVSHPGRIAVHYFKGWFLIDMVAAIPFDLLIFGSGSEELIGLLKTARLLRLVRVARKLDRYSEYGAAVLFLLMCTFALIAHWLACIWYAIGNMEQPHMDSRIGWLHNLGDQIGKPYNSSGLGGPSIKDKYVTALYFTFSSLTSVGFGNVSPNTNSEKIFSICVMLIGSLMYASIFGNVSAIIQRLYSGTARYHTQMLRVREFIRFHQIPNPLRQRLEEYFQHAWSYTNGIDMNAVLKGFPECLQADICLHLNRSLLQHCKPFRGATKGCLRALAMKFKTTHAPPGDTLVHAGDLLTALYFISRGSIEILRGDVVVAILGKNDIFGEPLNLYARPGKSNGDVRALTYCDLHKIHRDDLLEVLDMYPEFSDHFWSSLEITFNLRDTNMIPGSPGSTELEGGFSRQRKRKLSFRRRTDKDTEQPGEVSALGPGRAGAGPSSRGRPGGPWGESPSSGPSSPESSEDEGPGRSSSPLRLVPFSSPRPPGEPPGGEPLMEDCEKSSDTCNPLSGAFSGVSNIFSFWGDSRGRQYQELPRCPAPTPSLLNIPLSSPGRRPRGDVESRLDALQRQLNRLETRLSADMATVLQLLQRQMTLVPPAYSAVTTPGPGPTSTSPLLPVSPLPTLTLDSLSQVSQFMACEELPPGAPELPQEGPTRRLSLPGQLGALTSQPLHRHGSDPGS

In [1], `Nc1nc2c(C(=O)N[C@@H]3CN4CCC3CC4)cccc2o1` registered a microsomal CLint below 2 µL/min/mg. The same compound gave an IC50 in data set [2] above 100 µM. For the same compound, the ED50 with Mus musculus [3] worked out at 1.08 mg/kg. In addition, the affinity in data set [4], expressed as Ki, was 13.8 nM.

Consider `CN1[C@@H]2CCC[C@H]1C[C@H](NC(=O)c1cccc3oc(-c4ccccc4)nc13)C2`, for which, in data set [4], the Ki turned out to be 15.1 nM.

`CN1[C@@H]2CCC[C@H]1C[C@H](NC(=O)c1cccc3oc(N4CCNCC4)nc13)C2` registered a Ki in data set [4] of 72.2 nM.

In [4], `CN1[C@@H]2CCC[C@H]1C[C@H](NC(=O)c1cccc3nc(-c4ccc(Cl)cc4)oc13)C2` displayed a Ki of 73.8 nM.

In data set [4], `C[C@@H]1CN(c2nc3c(C(=O)N[C@@H]4C[C@H]5CCC[C@@H](C4)N5C)cccc3o2)C[C@H](C)O1` returned a Ki of 35.3 nM.

Regarding `O=C(N[C@@H]1CN2CCC1CC2)c1cccc2oc(C3CC3)nc12`, the concentration for half-maximal inhibition (IC50) against Cytochrome P450 3A4 is above 100 µM; in data set [5] it was 700 nM. The compound also came in with a microsomal CLint in data set [1] of 4.5 µL/min/mg. For the same compound, in [4], the Ki is 32.7 nM. In addition, the bioavailability in [6] was determined as 13%.

For `Cc1[nH]cnc1CN1CCc2c(c3ccccc3n2C)C1=O` [ALOSETRON], the microsomal CLint in [1] was determined as 3 µL/min/mg. Besides, the ED50 with Mus musculus [3] worked out at 0.02 mg/kg. The compound further registered a bioavailability in data set [6] of 100%.

As for `COc1ccccc1-c1nc2c(C(=O)N[C@@H]3C[C@H]4CCC[C@@H](C3)N4C)cccc2o1`, the IC50 against Cytochrome P450 3A4 came out at 1.1 µM; in data set [5], 400 nM. Further, the microsomal CLint in data set [1] amounted to 2.8 µL/min/mg. For the same compound, the inhibition constant (Ki) in [4] stood at 14.9 nM. In data set [6], this compound came in with a bioavailability of 44%.

In the case of `C[C@H]1COC[C@H](C)N1c1nc2c(C(=O)N[C@@H]3C[C@H]4CCC[C@@H](C3)N4C)cccc2o1`, in data set [4], the affinity, expressed as Ki, was 0.6 nM.

In turn, `CN1[C@@H]2CCC[C@H]1C[C@H](NC(=O)c1cccc3oc(C4CC4)nc13)C2` gave an IC50 against Cytochrome P450 3A4 above 50 µM. In data set [1], this compound returned a microsomal CLint of 23.5 µL/min/mg. In addition, in data set [4], the Ki amounted to 8.3 nM. Also, in data set [6], the bioavailability was 32%.

In data set [4], `CN1[C@@H]2CCC[C@H]1C[C@H](NC(=O)c1cccc3oc(-c4ccc(Cl)cc4)nc13)C2` came in with a Ki of 18 nM.

As to `CCC[C@H]1COCCN1c1nc2c(C(=O)N[C@@H]3C[C@H]4CCC[C@@H](C3)N4C)cccc2o1`, the Ki in data set [4] came out at 3.9 nM.

In turn, `CC[C@H]1COC[C@H](C)N1c1nc2c(C(=O)N[C@@H]3C[C@H]4CCC[C@@H](C3)N4C)cccc2o1` yielded a Ki in data set [4] of 1 nM.

In the case of `CC(C)N(C)c1nc2c(C(=O)N[C@@H]3CN4CCC3CC4)cccc2o1`, in data set [4], the Ki is 66.5 nM.

For the compound `CN1[C@@H]2CCC[C@H]1C[C@H](NC(=O)c1cccc3oc(N4CCOCC4)nc13)C2`, the figures for the IC50 (at Cytochrome P450 3A4; in data set [5]) were above 50 µM and 1400 nM, respectively. Besides, in the data set listed under Homo sapiens, the inhibition was above 50%. This compound returned a microsomal CLint in data set [1] of 1 µL/min/mg. This compound also had a Ki in [4] of 40 nM. In addition, the bioavailability in data set [6] stood at 35%.

Consider `COc1ccc(-c2nc3cccc(C(=O)N[C@@H]4C[C@H]5CCC[C@@H](C4)N5C)c3o2)cc1`, for which the affinity in [4], expressed as Ki, was 58.5 nM.

Take `COc1ccccc1-c1nc2c(C(=O)N[C@@H]3CN4CCC3CC4)cccc2o1`: the IC50 against Cytochrome P450 3A4 was above 50 µM; in data set [5], 200 nM. Moreover, in data set [1], the microsomal CLint was 10.1 µL/min/mg. The Ki in data set [4] turned out to be 47.3 nM. Besides, the bioavailability in data set [6] is 100%.

In data set [4], `C[C@H]1CNCCN1c1nc2c(C(=O)N[C@@H]3C[C@H]4CCC[C@@H](C3)N4C)cccc2o1` yielded a Ki of 16.5 nM.

In the case of `C[C@@H]1CNC[C@H](C)N1c1nc2c(C(=O)N[C@@H]3C[C@H]4CCC[C@@H](C3)N4C)cccc2o1`, the affinity in data set [4] corresponds to a Ki of 37.3 nM.

Compound `CCN(CC)c1nc2c(C(=O)N[C@@H]3CN4CCC3CC4)cccc2o1` displayed a Ki in [4] of 12.4 nM.

Take `CN1[C@@H]2CCC[C@H]1C[C@H](NC(=O)c1cccc3oc(N4CCOC[C@@H]4C(C)(C)C)nc13)C2`: affinity in data set [4] was put at a Ki of 2 nM.

As for `CC[C@H]1COCCN1c1nc2c(C(=O)N[C@@H]3C[C@H]4CCC[C@@H](C3)N4C)cccc2o1`, the Ki in data set [4] is 4.6 nM.

Consider `CNc1nc2c(C(=O)N[C@@H]3CN4CCC3CC4)cccc2o1`, for which the Ki in [4] came to 36.4 nM.

As for `CCNc1nc2c(C(=O)N[C@@H]3CN4CCC3CC4)cccc2o1`, in data set [4], the Ki came to 36.4 nM.

Turning to `CN1[C@@H]2CCC[C@H]1C[C@H](NC(=O)c1cccc3nc(-c4ccccc4)oc13)C2`, the Ki in data set [4] was found to be 40.4 nM.

In data set [1], `Nc1nc2c(C(=O)N[C@@H]3CN4CCC3CC4)cc(Cl)cc2o1` returned a microsomal CLint of 3 µL/min/mg. Also, the inhibition entry in the data set listed under Mus musculus [7] is “Active”. The IC50 in data set [2] is above 30 µM; in data set [5], 4800 nM. Besides, in the data set with Mus musculus [3], the ED50 was 0.4 mg/kg. Besides, in [4], the affinity, expressed as Ki, was 4.7 nM.

`CN1[C@@H]2CCC[C@H]1C[C@H](NC(=O)c1cccc3oc(-c4ccc(F)cc4)nc13)C2` had a Ki in data set [4] of 16.3 nM.

Turning to `COc1ccc(-c2nc3c(C(=O)N[C@@H]4C[C@H]5CCC[C@@H](C4)N5C)cccc3o2)cc1`, the inhibition constant (Ki) in data set [4] turned out to be 18.8 nM.

Consider `CN1[C@@H]2CCC[C@H]1C[C@H](NC(=O)c1cccc3nc(-c4ccc(F)cc4)oc13)C2`, for which the affinity in [4] corresponds to a Ki of 94.9 nM.

`C[C@H]1CNC[C@H](C)N1c1nc2c(C(=O)N[C@@H]3C[C@H]4CCC[C@@H](C3)N4C)cccc2o1`: in data set [1], the microsomal CLint was below 2 µL/min/mg. In addition, the inhibition entry in the data set listed under Mus musculus [8] was “Active”. Moreover, the ED50 in the data set with Mus musculus [3] was 0.85 mg/kg. For the same compound, the IC50 against Cytochrome P450 2C19 amounted to 1400 nM; in [5], 6400 nM. Besides, the Ki in data set [4] stood at 2.4 nM.

Compound `C[C@@H]1CNC[C@@H](C)N1c1nc2c(C(=O)N[C@@H]3C[C@H]4CCC[C@@H](C3)N4C)cccc2o1` came in with a Ki in data set [4] of 59.4 nM.

In the case of `CC(C)[C@H]1COCCN1c1nc2c(C(=O)N[C@@H]3C[C@H]4CCC[C@@H](C3)N4C)cccc2o1`, affinity in data set [4] was put at a Ki of 5 nM.

Take `CC(C)C[C@H]1COCCN1c1nc2c(C(=O)N[C@@H]3C[C@H]4CCC[C@@H](C3)N4C)cccc2o1`: affinity in data set [4] was put at a Ki of 3.5 nM.

Regarding `O=C(N[C@@H]1CN2CCC1CC2)c1cccc2oc(N3CCOCC3)nc12`, the IC50 is above 100 µM against Cytochrome P450 3A4 and 3200 nM in [5]. The compound further showed a microsomal CLint in data set [1] of 0.6 µL/min/mg. This compound had a bioavailability in data set [6] of 100%.

In turn, `Cc1nccn1CC1CCc2c(c3ccccc3n2C)C1=O` (stereo not given) [ONDANSETRON] displayed a microsomal CLint in data set [1] of 5.8 µL/min/mg. Besides, the ED50 with Mus musculus [3] was 0.54 mg/kg. In addition, the bioavailability in [6] is 21%.

The values are drawn from ChEMBL document CHEMBL1268946, “Discovery of 2-substituted benzoxazole carboxamides as 5-HT3 receptor antagonists” (Bioorg Med Chem Lett, 2010).
